According to ChEMBL document CHEMBL2331283, “Anti-inflammatory sesquiterpene derivatives from the leaves of Tripterygium wilfordii” (J Nat Prod, 2013):

How the values were obtained:
A2780 = assay: Cytotoxicity against human A2780 cells by MTT assay; format: functional, cell-based
In short: (§1)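 MTT cytotoxicity assay on five human carcinoma lines: A549 (lung), Bel-7402 (liver), BGC-823 (stomach), HCT-8 (colon) and A2780 (ovarian). The assay was run following a published procedure. The read-out is an IC50.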

HCT-8 = assay: Cytotoxicity against human HCT8 cells by MTT assay; format: functional, cell-based; in short: as §1
BGC-823 = assay: Cytotoxicity against human BGC823 cells by MTT assay; format: functional, cell-based; in short: as §1
Bel-7402 = assay: Cytotoxicity against human Bel7402 cells by MTT assay; format: functional, cell-based; in short: as §1
A549 = assay: Cytotoxicity against human A549 cells by MTT assay; format: functional, cell-based; in short: as §1
RAW264.7 = assay: Inhibition of LPS-induced nitric oxide production in mouse RAW264.7 cells at 5 uM; format: functional

SMILES | IC50 (A2780) [nM] | IC50 (HCT-8) [nM] | IC50 (BGC-823) [nM] | IC50 (Bel-7402) [nM] | IC50 (A549) [nM] | inhibition at 5 µM (RAW264.7) [%]
C/C=C(\C)C(=O)O[C@H]1[C@H](OC(C)=O)[C@@H]2[C@@H](OC(=O)c3cccnc3)[C@@]3(OC2(C)C)[C@@]1(COC(C)=O)[C@@H](OC(C)=O)CC[C@]3(C)O (relative stereo) | > 1000 | > 1000 | > 1000 | > 1000 | > 1000 | –
CC(=O)OC[C@@]12[C@@H](OC(=O)/C=C/c3ccccc3)CC[C@](C)(O)[C@]13OC(C)(C)[C@H](C(=O)[C@H]2OC(=O)c1cccnc1)[C@H]3O (relative stereo) [TRIPTERSININ A] | > 1000 | > 1000 | > 1000 | > 1000 | > 1000 | 47.3
CC(=O)OC[C@@]12[C@@H](OC(=O)/C=C\c3ccccc3)CC[C@](C)(O)[C@]13OC(C)(C)[C@H](C(=O)[C@H]2OC(=O)c1cccnc1)[C@H]3O (relative stereo) [TRIPTERSININ B] | > 1000 | > 1000 | > 1000 | > 1000 | > 1000 | –
CC(=O)OC[C@@]12[C@@H](OC(=O)/C=C/c3ccccc3)CC[C@](C)(O)[C@]13OC(C)(C)[C@H]([C@@H](OC(C)=O)[C@H]2OC(=O)c1cccnc1)[C@H]3O (relative stereo) [TRIPTERSININ C] | > 1000 | > 1000 | > 1000 | > 1000 | > 1000 | –
CC(=O)OC[C@@]12[C@@H](OC(=O)/C=C\c3ccccc3)CC[C@](C)(O)[C@]13OC(C)(C)[C@H]([C@@H](OC(C)=O)[C@H]2OC(=O)c1cccnc1)[C@H]3O (relative stereo) [TRIPTERSININ D] | > 1000 | > 1000 | > 1000 | > 1000 | > 1000 | –
CC(=O)OC[C@@]12[C@@H](OC(=O)/C=C\c3ccccc3)CC[C@](C)(O)[C@]13OC(C)(C)[C@H]([C@@H](OC(C)=O)[C@H]2OC(=O)c1cccnc1)[C@H]3OC(C)=O (relative stereo) [TRIPTERSININ E] | > 1000 | > 1000 | > 1000 | > 1000 | > 1000 | –
CC(=O)OC[C@@]12[C@@H](OC(C)=O)CC[C@](C)(O)[C@]13OC(C)(C)[C@H]([C@@H](OC(C)=O)[C@H]2OC(=O)c1ccoc1)[C@H]3OC(=O)c1cccnc1 (relative stereo) [TRIPTERSININ F] | > 1000 | > 1000 | > 1000 | > 1000 | > 1000 | –
CC(=O)OC[C@@]12[C@@H](OC(C)=O)CC[C@](C)(O)[C@]13OC(C)(C)[C@H]([C@@H](OC(=O)c1cccnc1)[C@H]2OC(=O)c1ccoc1)[C@H]3OC(C)=O (relative stereo) [TRIPTERSININ G] | > 1000 | > 1000 | > 1000 | > 1000 | > 1000 | –
CC(=O)OC[C@@]12[C@@H](OC(=O)c3ccoc3)CC[C@](C)(O)[C@]13OC(C)(C)[C@H]([C@@H](OC(=O)c1cccnc1)[C@H]2OC(=O)c1ccoc1)[C@H]3OC(C)=O (relative stereo) [TRIPTERSININ H] | > 1000 | > 1000 | > 1000 | > 1000 | > 1000 | –
CC(=O)OC[C@@]12[C@@H](OC(=O)c3ccoc3)CC[C@](C)(O)[C@]13OC(C)(C)[C@H]([C@@H](OC(C)=O)[C@H]2OC(=O)c1ccoc1)[C@H]3O (relative stereo) [TRIPTERSININ I] | > 1000 | > 1000 | > 1000 | > 1000 | > 1000 | 45.5
CC(=O)OC[C@@]12[C@@H](OC(C)=O)CC[C@](C)(O)[C@]13OC(C)(C)[C@H]([C@@H](O)[C@H]2OC(=O)c1ccoc1)[C@H]3OC(=O)c1ccoc1 (relative stereo) [TRIPTERSININ J] | > 1000 | > 1000 | > 1000 | > 1000 | > 1000 | –
CC(=O)OC[C@@]12[C@@H](OC(=O)c3ccoc3)CC[C@](C)(O)[C@]13OC(C)(C)[C@H]([C@@H](OC(C)=O)[C@H]2OC(=O)c1ccoc1)[C@H]3OC(C)=O (relative stereo) [TRIPTERSININ K] | > 1000 | > 1000 | > 1000 | > 1000 | > 1000 | 49.9
C[C@@H]1C[C@H]2[C@@H]3CCC4=CC(=O)C=C[C@]4(C)[C@@]3(F)[C@@H](O)C[C@]2(C)[C@@]1(O)C(=O)CO [DEXAMETHASONE] | – | – | – | – | – | 70.4
CC(=O)OC[C@]12[C@H](OC(C)=O)[C@H](OC(C)=O)[C@@H]3[C@@H](OC(C)=O)[C@@]14O[C@@]3(C)COC(=O)c1cccnc1CCC(C)C(=O)O[C@@H]([C@H](OC(C)=O)[C@@H]2OC(C)=O)[C@]4(C)O (some centres not stated) [EUONINE] | > 1000 | > 1000 | > 1000 | > 1000 | > 1000 | 54.7
CC(=O)OC[C@]12[C@H](OC(C)=O)[C@H](OC(C)=O)[C@@H]3[C@@H](OC(C)=O)[C@@]14O[C@@]3(C)COC(=O)c1cccnc1C(C)C(C)C(=O)O[C@@H]([C@H](OC(C)=O)[C@@H]2OC(C)=O)[C@]4(C)O (some centres not stated) [EUONYMINE] | > 1000 | > 1000 | > 1000 | > 1000 | > 1000 | –
CC(=O)O[C@@H]1[C@@H]2[C@@H](OC(C)=O)[C@@]34O[C@@]2(C)COC(=O)c2cnccc2C(C)C(C)(O)C(=O)O[C@@H]([C@H](OC(C)=O)[C@H](OC(C)=O)[C@@]3(COC(=O)c2ccco2)[C@@H]1OC(C)=O)[C@]4(C)O (some centres not stated) [HYPOGLAUNINE A] | > 1000 | > 1000 | > 1000 | > 1000 | > 1000 | –
CC(=O)O[C@@H]1[C@@H]2[C@@H](O)[C@@]34O[C@@]2(C)COC(=O)c2cnccc2C(C)C(C)(O)C(=O)O[C@@H]([C@H](OC(C)=O)[C@H](OC(C)=O)[C@@]3(COC(=O)c2ccoc2)[C@@H]1OC(C)=O)[C@]4(C)O (some centres not stated) [HYPOGLAUNINE E] | > 1000 | > 1000 | > 1000 | > 1000 | > 1000 | –
CC(=O)OC[C@]12[C@H](OC(C)=O)[C@H](OC(C)=O)[C@@H]3[C@@H](OC(C)=O)[C@@]14O[C@@]3(C)COC(=O)c1cnccc1C(C)C(C)C(=O)O[C@@H]([C@H](OC(C)=O)[C@@H]2OC(C)=O)[C@]4(C)O (some centres not stated) [PERITASSIN A] | > 1000 | > 1000 | > 1000 | > 1000 | > 1000 | 48.2
CC(=O)OC[C@]12[C@H](OC(C)=O)[C@H](OC(C)=O)[C@@H]3[C@@H](OC(C)=O)[C@@]14O[C@@]3(C)COC(=O)c1cnccc1C(C)C(C)C(=O)O[C@@H]([C@H](O)[C@@H]2OC(C)=O)[C@]4(C)O (some centres not stated) [WILFORDININE A] | > 1000 | > 1000 | > 1000 | > 1000 | > 1000 | 59
CC(=O)OC[C@]12[C@@H](OC(C)=O)[C@H](OC(C)=O)[C@@H]3[C@@H](OC(C)=O)[C@@]14O[C@@]3(C)COC(=O)c1cnccc1CCC(C)C(=O)O[C@@H]([C@H](OC(C)=O)[C@@H]2OC(C)=O)[C@]4(C)O (some centres not stated) [WILFORDININE E] | > 1000 | > 1000 | > 1000 | > 1000 | > 1000 | –
CC(=O)OC[C@]12[C@H](OC(C)=O)[C@H](OC(C)=O)[C@@H]3[C@@H](OC(C)=O)[C@@]14O[C@@]3(C)COC(=O)c1cccnc1CCC(C)(O)C(=O)O[C@@H]([C@H](OC(=O)c1ccco1)[C@@H]2OC(C)=O)[C@]4(C)O (some centres not stated) [WILFORTRINE] | > 1000 | > 1000 | > 1000 | > 1000 | > 1000 | –
